Here are results for 16 compounds from ChEMBL document CHEMBL2202995, “Synthesis and SAR study of 4,5-diaryl-1H-imidazole-2(3H)-thione derivatives, as potent 15-lipoxygenase inhibitors” (Bioorg Med Chem, 2012).

Experiment [1] relates to Radical scavenging activity. The experiment is described as follows: Antioxidant activity of compound assessed as DPPH radical scavenging activity by colorimetric method. Type of experiment: functional. In outline:
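DPPH colorimetric scavenging assay: DPPH solution mixed with an equal volume of compound dissolved in ethanol, several dilutions tested, ethanol as control. After 30 min at room temperature, absorbance read at 517 nm. IC50 obtained by regression analysis of the mean values.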
(In general: The DPPH test is a chemical assay of radical scavenging.)

A short description of experiment [2]: Inhibition of soybean 15-LOX assessed as peroxide level by DMAB-MBTH method. Also on record: species or system Glycine max. The gist of the method:
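Soybean lipoxygenase (SLO, 40,000 units/mL, 25 µL) and compound in ethanol preincubated 5 min at room temperature in 50 mM phosphate buffer pH 7.0; ethanol-only control. Reaction started with linoleic acid substrate in ethanol/100 mM KOH. After 7 min, 50 mM DMAB in 100 mM phosphate pH 7.0 was added, then MBTH/hemoglobin in phosphate pH 5.0, as colorimetric peroxide read-out.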

Usually IC50 stands for the concentration needed to halve the response being measured. `CN(C)c1ccc(-c2[nH]c(=S)[nH]c2-c2ccc(Cl)cc2)cc1`: the IC50 in experiment [1] was found to be 15.9 µM; in experiment [2] it was 22.3 µM.

As for `COc1ccc(-c2[nH]c(=S)[nH]c2-c2ccc(Cl)cc2)cc1`, the IC50 amounted to 14 µM in experiment [1] and 4.7 µM in experiment [2]. On to `CC(Cc1ccc(O)c(O)c1)C(C)Cc1ccc(O)c(O)c1` (stereo not given) [NORDIHYDROGUAIARETIC ACID], for which the IC50 in experiment [1] amounted to 6.2 µM. As for `CSc1ccc(-c2[nH]c(=S)[nH]c2-c2ccccc2)cc1`, the values for the IC50 in experiment [1] and in experiment [2] were 90 µM and 5.7 µM, respectively. Turning to `COc1ccc(-c2nc(SC)[nH]c2-c2ccc(Cl)cc2)cc1`, the IC50 in experiment [1] and in experiment [2] was greater than 250 µM throughout. `COc1ccc(-c2[nH]c(=S)[nH]c2-c2ccc(N(C)C)cc2)cc1`: the half-inhibitory concentration (IC50) stood at 15.2 µM in experiment [1] and 9.4 µM in experiment [2]. As to `S=c1[nH]c(-c2ccccc2)c(-c2ccccc2)[nH]1`, the IC50 in experiment [1] is 49.2 µM; in experiment [2] it was 15.2 µM. Consider `COc1ccc(-c2[nH]c(=S)[nH]c2-c2ccc(F)cc2)cc1`, for which the IC50 in experiment [1] is 57.2 µM; in experiment [2] it was 11 µM. The corresponding values for `CSc1ccc(-c2[nH]c(=S)[nH]c2-c2ccc(F)cc2)cc1` are 49 µM and 136 µM.

As for `COc1ccc(-c2[nH]c(=S)[nH]c2-c2ccccc2)cc1`, the IC50 in experiment [1] turned out to be 87.4 µM; in experiment [2], 13.7 µM. The corresponding values for `CSc1ccc(-c2[nH]c(=S)[nH]c2-c2ccc(Cl)cc2)cc1` are 21.2 µM and 19.7 µM. Regarding `S=c1[nH]c(-c2ccc(Cl)cc2)c(-c2ccc(Cl)cc2)[nH]1`, the 50% inhibitory concentration (IC50) in experiment [1] is 107 µM; in experiment [2], 62 µM.

Regarding `S=c1[nH]c(-c2ccccc2)c(-c2ccc(Cl)cc2)[nH]1`, the IC50 came to 30.3 µM in experiment [1] and 24.9 µM in experiment [2].

With `COc1ccc(-c2nc(S)[nH]c2-c2ccc(OC)cc2)cc1`, the 50% inhibitory concentration (IC50) in experiment [1] stood at 15.5 µM; in experiment [2], 14.7 µM.

On to `Cc1nc(N2CCN(C)CC2)nc2c1Nc1ccccc1S2`, for which the half-inhibitory concentration (IC50) in experiment [2] is 34.2 µM. In the case of `Fc1ccc(-c2[nH]c(=S)[nH]c2-c2ccc(F)cc2)cc1`, the half-maximal inhibitory concentration (IC50) in experiment [1] came out at 143 µM; in experiment [2], 23.4 µM.
